According to ChEMBL document CHEMBL1135711, “Evaluation of the Dmt-Tic pharmacophore: conversion of a potent delta-opioid receptor antagonist into a potent delta agonist and ligands with mixed properties” (J Med Chem, 2002):
Square brackets hold non-standard residues; d marks the D form. Peptide text beside a SMILES is read from it. * marks the point of attachment. ξ: configuration not given here. Dmt = Cc1cc(O)cc(C)c1C[C@H](N)C(=O)O; Tic = O=C(O)[C@@H]1Cc2ccccc2CN1; ξTic = O=C(O)C1Cc2ccccc2CN1; NHBn = c1ccc(CN*)cc1; NHPh = c1ccc(N*)cc1

Experiments:
Mu-type opioid receptor [1] = biological target: Mu-type opioid receptor (Rattus norvegicus, UniProt P33535); assay: Binding affinity for rat brain P2 synaptosome Opioid receptor mu 1; assay type: tissue-based
Sequence of Mu-type opioid receptor (Rattus norvegicus, UniProt P33535) (P33535 whole entry): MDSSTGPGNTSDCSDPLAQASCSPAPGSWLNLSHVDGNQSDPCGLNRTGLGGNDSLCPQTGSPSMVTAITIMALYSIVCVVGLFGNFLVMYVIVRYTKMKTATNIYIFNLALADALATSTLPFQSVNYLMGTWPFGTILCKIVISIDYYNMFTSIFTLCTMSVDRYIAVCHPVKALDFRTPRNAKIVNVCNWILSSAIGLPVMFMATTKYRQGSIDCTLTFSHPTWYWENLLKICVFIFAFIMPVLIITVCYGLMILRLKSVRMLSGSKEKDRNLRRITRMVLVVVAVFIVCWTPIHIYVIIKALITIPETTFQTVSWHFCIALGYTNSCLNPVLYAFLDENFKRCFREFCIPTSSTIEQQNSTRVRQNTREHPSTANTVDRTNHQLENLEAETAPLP
In short: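 Equilibrium competition binding on rat brain P2 synaptosomes with [3H]DAGO for µ sites, in 50 mM HEPES pH 7.5 with MgCl2, protease inhibitors and glycerol. 120 min at 23-24 °C, GF/C filtration, ice-cold Tris/BSA washes. Nonspecific binding defined by 2 µM DAGO. 5-8 graded doses over 2-3 log units.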

[2] = biological target: Delta-type opioid receptor (Rattus norvegicus, UniProt P33533); assay: Binding affinity at Opioid receptor delta 1 using rat brain receptor (P2 synaptosome) assay; assay type: tissue-based
Sequence of Delta-type opioid receptor (Rattus norvegicus, UniProt P33533) (P33533 whole entry): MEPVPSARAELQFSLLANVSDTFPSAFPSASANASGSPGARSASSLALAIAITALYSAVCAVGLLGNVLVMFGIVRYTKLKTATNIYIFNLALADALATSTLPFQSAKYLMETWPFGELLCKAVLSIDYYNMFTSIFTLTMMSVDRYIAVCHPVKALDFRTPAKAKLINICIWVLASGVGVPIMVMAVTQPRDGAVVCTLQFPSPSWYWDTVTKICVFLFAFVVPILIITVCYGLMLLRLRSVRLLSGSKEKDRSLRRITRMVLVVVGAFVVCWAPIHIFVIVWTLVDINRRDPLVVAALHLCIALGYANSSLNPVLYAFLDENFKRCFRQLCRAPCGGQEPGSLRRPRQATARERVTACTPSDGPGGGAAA
In short: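 Competition binding at equilibrium on rat brain P2 synaptosomes with [3H]DPDPE for δ sites, in 50 mM HEPES pH 7.5 with MgCl2, protease inhibitors and glycerol. Incubation 120 min at 23-24 °C, then GF/C filtration and ice-cold Tris/BSA washes. Nonspecific binding defined by 2 µM DPDPE. 5-8 graded doses over 2-3 log units.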

Mu-type opioid receptor [3] = biological target: T1, Mu-type opioid receptor (Cavia porcellus, UniProt P97266); assay: Negative logarithm of the molar concentration of an agonist to produce 50% of the maximum effect in guinea pig ileum (mu receptor) determined by Salvadori et al.; assay type: functional, tissue-based
T1 sequence (P97266 whole entry): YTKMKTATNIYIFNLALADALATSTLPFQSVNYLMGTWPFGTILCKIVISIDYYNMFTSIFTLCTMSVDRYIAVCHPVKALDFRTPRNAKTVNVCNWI

Mus musculus [4] = organism: Mus musculus; assay: Delta or Mu antagonist activity tested in mouse vas deferens (MVD) along with, naloxone; conditions: read-out: pA2 (converted)
[5] = biological target: T2, Delta-type opioid receptor (Mus musculus, UniProt P32300); assay: Negative logarithm of the molar concentration required to double the agonist concentration to achieve the original response in mouse vas deferens (MVD); assay type: functional, tissue-based; conditions: read-out: pA2 (converted)
T2 sequence (P32300 whole entry): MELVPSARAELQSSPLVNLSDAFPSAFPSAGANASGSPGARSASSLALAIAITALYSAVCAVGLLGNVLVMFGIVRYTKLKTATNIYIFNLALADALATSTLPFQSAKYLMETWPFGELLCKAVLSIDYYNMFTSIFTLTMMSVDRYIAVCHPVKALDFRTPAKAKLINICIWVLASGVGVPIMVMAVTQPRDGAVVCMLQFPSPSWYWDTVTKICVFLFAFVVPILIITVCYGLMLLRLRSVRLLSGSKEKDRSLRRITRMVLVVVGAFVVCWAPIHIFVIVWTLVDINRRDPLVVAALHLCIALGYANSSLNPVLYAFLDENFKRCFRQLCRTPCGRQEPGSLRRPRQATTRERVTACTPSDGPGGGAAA

[6] = biological target: Delta-type opioid receptor (Mus musculus) (UniProt P32300); assay: Molar concentration required to double the agonist concentration to achieve the original response in mouse vas deferens (MVD); assay type: functional, tissue-based
Sequence of Delta-type opioid receptor (Mus musculus) (P32300 whole entry): as above

Mu-type opioid receptor [7] = biological target: Mu-type opioid receptor (Mus musculus, UniProt P42866); assay: Opioid receptor delta 1 or Opioid receptor mu 1 antagonist activity tested in mouse vas deferens (MVD) along with N,N-dimethyl-Dmt-Tic-OH; assay type: functional, tissue-based; conditions: read-out: pA2 (converted)
Sequence of Mu-type opioid receptor (Mus musculus, UniProt P42866) (P42866 whole entry): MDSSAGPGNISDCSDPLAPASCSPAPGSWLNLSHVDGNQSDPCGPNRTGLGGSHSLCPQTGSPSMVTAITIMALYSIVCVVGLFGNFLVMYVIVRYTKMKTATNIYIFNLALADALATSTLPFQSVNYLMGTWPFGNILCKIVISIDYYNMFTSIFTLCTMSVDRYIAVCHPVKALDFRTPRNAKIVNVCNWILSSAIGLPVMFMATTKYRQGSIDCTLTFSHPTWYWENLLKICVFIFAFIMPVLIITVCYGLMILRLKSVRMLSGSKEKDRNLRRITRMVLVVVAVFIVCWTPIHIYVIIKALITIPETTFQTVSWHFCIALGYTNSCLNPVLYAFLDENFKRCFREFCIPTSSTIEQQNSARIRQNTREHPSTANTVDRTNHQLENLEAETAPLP

[8] = biological target: T2, Delta-type opioid receptor; assay: Opioid receptor delta 1 or Opioid receptor mu 1 antagonist activity tested in mouse vas deferens (MVD) along with, naloxone; assay type: functional, tissue-based; conditions: read-out: pA2 (converted)
Mus musculus [9] = organism: Mus musculus; assay: Delta or Mu antagonist activity tested in mouse vas deferens (MVD) along with N,N-dimethyl-Dmt-Tic-OH; conditions: read-out: pA2 (converted)
Mu-type opioid receptor [10] = biological target: T1, Mu-type opioid receptor; assay: Negative logarithm of the molar concentration of an agonist to produce 50% of the maximum effect in guinea pig ileum (mu receptor) determined; assay type: functional, tissue-based

## Cc1cc(O)cc(C)c1C[C@H](N)C(=O)N1Cc2ccccc2C[C@H]1C(=O)NCCc1nc2ccccc2[nH]1
Mu-type opioid receptor [1]
  Ki: 5.49 nM
[2]
  Ki: 0.067 nM
Mu-type opioid receptor [3]
  EC50: 107 nM

## CC(C)[C@H](NC(=O)[C@H](CC(=O)O)NC(=O)[C@H](Cc1ccccc1)NC(=O)[C@@H](C)NC(=O)[C@@H](N)Cc1ccc(O)cc1)C(=O)N[C@H](C(=O)NCC(N)=O)C(C)C [DELTORPHIN C]
Mus musculus [4]
  Kb: 31.6 nM

## Cc1cc(O)cc(C)c1C[C@H](N)C(=O)N1Cc2ccccc2C[C@H]1C(=O)N[C@@H](C)C(N)=O (H-[Dmt]-[Tic]-Ala-NH2)
[5]
  Kb: 10 nM

## Cc1cc(O)cc(C)c1C[C@H](N)C(=O)N1Cc2ccccc2C[C@H]1c1nc2ccccc2[nH]1
Mu-type opioid receptor [1]
  Ki: 7.22 nM
[2]
  Ki: 0.13 nM
[5]
  Kb: 12.6 nM

## Cc1cc(O)cc(C)c1C[C@H](N)C(=O)N1Cc2ccccc2CC1CO (stereo partly specified)
[6]
  Activity: -7
Mu-type opioid receptor [1]
  Ki: 151 nM
[2]
  Ki: 0.44 nM

## Cc1cc(O)cc(C)c1C[C@H](N)C(=O)N1Cc2ccccc2C[C@H]1C(=O)O (H-[Dmt]-[Tic]-OH)
[6]
  Activity: -8.2

## Cc1cc(O)cc(C)c1C[C@H](N)C(=O)N1Cc2ccccc2C[C@H]1C(=O)NCC(=O)NCc1ccccc1 (H-[Dmt]-[Tic]-Gly-NHBn)
Mu-type opioid receptor [1]
  Ki: 0.16 nM
[2]
  Ki: 0.031 nM
Mu-type opioid receptor [3]
  EC50: 2.69 nM

## Cc1cc(O)cc(C)c1C[C@H](N)C(=O)N1Cc2ccccc2C[C@H]1C(=O)NCC(=O)Nc1ccccc1 (H-[Dmt]-[Tic]-Gly-NHPh)
Mu-type opioid receptor [7]
  Kb: 0.912 nM
[8]
  Kb: 33.9 nM

## Cc1cc(O)cc(C)c1C[C@H](N)C(=O)N1Cc2ccccc2CC1C(N)=O (stereo partly specified) (H-[Dmt]-[ξTic]-NH2)
[6]
  Activity: -7.2

## Cc1cc(O)cc(C)c1C[C@H](N)C(=O)N1Cc2ccccc2C[C@H]1C(=O)NCc1nc2ccccc2[nH]1
Mus musculus [4]
  Kb: 35.5 nM
Mus musculus [9]
  Kb: 0.2 nM

## C[C@@H](NC(=O)[C@@H](N)Cc1ccc(O)cc1)C(=O)N[C@@H](Cc1ccccc1)C(=O)NCC(=O)N[C@@H](Cc1ccc(O)cc1)C(=O)N1CCC[C@H]1C(=O)N[C@@H](CO)C(N)=O [DERMORPHIN]
Mu-type opioid receptor [10]
  EC50: 0.708 nM
